In ChEMBL document CHEMBL2390926, “Identification of novel FLT3 kinase inhibitors” (Eur J Med Chem, 2013):
pEC50: −log10 of the molar value. The source made the active and inactive calls. No cut-off for these calls is given here.

biological target: Tyrosine-protein kinase SYK (Homo sapiens) (UniProt P43405); experiment: Inhibition of SYK (unknown origin) transfected in mouse Ba/F3 cells at 1 uM after 24 hrs; type: cell-based; settings: BaF3

| inhibition | Compound |
| --- | --- |
| inactive | COc1ccc(C(=O)Nc2cc(-c3ccccc3)[nH]n2)cc1 |
| inactive | Cc1ccc(-c2cc(NC(=O)c3ccc(F)cc3)[nH]n2)cc1 |
| inactive | Cc1cccc(C(=O)Nc2cc(-c3ccc(F)cc3)n[nH]2)c1 |

biological target: Tyrosine-protein kinase ABL2 (Homo sapiens) (UniProt P42684); experiment: Inhibition of ABL2 (unknown origin) transfected in mouse Ba/F3 cells at 1 uM after 24 hrs; type: cell-based; settings: BaF3
Procedure, shortened: (§1)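 Kinase specificity panel: each Ba/F3 line transformed with one of 24 tyrosine kinases depends on that kinase to grow. Cells were given compound at 1 or 5 µM for 24 h, with DMSO as comparator. Percentage growth was read by ATP-lite luminescence and reported as mean ± SEM.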

Chain of Tyrosine-protein kinase ABL2 (Homo sapiens) (P42684 whole entry): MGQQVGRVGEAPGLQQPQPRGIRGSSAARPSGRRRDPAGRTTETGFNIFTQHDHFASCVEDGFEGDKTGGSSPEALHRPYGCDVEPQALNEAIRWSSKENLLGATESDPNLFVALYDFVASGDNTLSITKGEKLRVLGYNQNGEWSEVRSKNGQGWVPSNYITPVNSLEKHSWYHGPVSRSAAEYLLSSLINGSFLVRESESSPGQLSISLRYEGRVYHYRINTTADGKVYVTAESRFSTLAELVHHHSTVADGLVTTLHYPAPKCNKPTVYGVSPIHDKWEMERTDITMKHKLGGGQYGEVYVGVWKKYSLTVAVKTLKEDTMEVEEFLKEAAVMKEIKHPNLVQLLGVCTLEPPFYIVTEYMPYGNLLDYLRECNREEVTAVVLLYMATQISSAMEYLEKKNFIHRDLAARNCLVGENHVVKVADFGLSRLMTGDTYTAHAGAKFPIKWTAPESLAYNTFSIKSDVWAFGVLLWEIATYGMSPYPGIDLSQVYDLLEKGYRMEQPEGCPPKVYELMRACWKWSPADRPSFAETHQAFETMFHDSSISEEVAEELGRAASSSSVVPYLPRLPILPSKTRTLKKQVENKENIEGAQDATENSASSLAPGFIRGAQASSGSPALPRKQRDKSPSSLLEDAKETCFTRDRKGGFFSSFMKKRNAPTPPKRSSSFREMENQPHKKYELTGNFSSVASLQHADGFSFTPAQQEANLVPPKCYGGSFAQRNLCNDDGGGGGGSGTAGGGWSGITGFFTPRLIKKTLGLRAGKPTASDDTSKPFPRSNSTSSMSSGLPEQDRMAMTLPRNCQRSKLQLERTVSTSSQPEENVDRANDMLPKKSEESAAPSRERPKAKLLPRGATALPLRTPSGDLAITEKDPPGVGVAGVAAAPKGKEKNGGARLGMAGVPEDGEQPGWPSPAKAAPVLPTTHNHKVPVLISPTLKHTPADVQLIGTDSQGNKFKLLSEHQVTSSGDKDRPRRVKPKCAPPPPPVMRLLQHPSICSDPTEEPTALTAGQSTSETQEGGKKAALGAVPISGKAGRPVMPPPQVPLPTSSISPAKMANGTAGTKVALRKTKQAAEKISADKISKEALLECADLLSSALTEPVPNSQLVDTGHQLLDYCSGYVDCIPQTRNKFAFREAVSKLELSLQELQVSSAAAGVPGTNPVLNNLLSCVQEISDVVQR

| inhibition | Compound |
| --- | --- |
| inactive | COc1ccc(C(=O)Nc2cc(-c3ccccc3)[nH]n2)cc1 |
| inactive | Cc1ccc(-c2cc(NC(=O)c3ccc(F)cc3)[nH]n2)cc1 |
| inactive | Cc1cccc(C(=O)Nc2cc(-c3ccc(F)cc3)n[nH]2)c1 |

test system: not listed separately; experiment: Cytotoxicity against mouse BA/F3 cells transfected with FLT3-ITD after 24 hrs by plate reader analysis; settings: BaF3, 24 h

| Compound | pEC50 |
| --- | --- |
| COc1ccc(C(=O)Nc2cc(-c3ccccc3)[nH]n2)cc1 | 7.44 |
| Cc1ccc(-c2cc(NC(=O)c3ccc(F)cc3)[nH]n2)cc1 | 6.86 |
| Fc1ccc(-c2n[nH]cc2-c2ccncc2)cc1Cl | 6.39 |
| Cc1ccc(-n2cnc3cc(Nc4nnc(C)c5ccccc45)ccc32)cc1 | 6.14 |
| Cc1cccc(C(=O)Nc2cc(-c3ccc(F)cc3)n[nH]2)c1 | 6.53 |

biological target: T1, Tyrosine-protein kinase receptor TYRO3 (Homo sapiens) (UniProt Q06418); experiment: Inhibition of TYRO3 (unknown origin) transfected in mouse Ba/F3 cells at 1 uM after 24 hrs; type: cell-based; settings: BaF3
T1 sequence (whole entry): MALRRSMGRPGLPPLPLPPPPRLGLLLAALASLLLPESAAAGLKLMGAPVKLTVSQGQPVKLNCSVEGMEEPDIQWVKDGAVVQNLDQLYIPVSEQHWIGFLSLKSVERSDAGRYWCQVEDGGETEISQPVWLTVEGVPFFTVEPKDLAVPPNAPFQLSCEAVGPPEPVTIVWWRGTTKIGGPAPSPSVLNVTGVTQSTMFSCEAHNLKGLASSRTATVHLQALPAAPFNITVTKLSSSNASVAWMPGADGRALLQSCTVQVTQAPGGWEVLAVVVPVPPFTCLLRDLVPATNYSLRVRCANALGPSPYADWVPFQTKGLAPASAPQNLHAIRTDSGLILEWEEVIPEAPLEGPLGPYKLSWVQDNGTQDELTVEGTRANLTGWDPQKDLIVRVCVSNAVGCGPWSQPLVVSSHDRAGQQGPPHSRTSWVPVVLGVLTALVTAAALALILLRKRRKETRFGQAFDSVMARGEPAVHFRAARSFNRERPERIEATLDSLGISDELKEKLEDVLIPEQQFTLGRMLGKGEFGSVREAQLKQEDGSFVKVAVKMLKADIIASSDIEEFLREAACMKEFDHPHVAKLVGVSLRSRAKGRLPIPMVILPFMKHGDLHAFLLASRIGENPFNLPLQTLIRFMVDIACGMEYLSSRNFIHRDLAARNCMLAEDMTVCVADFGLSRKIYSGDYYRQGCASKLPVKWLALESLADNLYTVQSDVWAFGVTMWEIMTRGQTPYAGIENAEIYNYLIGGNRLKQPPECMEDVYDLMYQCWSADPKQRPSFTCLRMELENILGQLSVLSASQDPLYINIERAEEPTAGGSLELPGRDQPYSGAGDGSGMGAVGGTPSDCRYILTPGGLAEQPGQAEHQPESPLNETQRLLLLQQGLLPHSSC

| inhibition | Compound |
| --- | --- |
| inactive | COc1ccc(C(=O)Nc2cc(-c3ccccc3)[nH]n2)cc1 |
| inactive | Cc1ccc(-c2cc(NC(=O)c3ccc(F)cc3)[nH]n2)cc1 |
| inactive | Cc1cccc(C(=O)Nc2cc(-c3ccc(F)cc3)n[nH]2)c1 |

biological target: Ephrin type-A receptor 5 (Homo sapiens) (UniProt P54756); experiment: Inhibition of EPHA5 (unknown origin) transfected in mouse Ba/F3 cells at 1 uM after 24 hrs; type: cell-based; settings: BaF3; procedure, shortened: as §1
Sequence (P54756 whole entry): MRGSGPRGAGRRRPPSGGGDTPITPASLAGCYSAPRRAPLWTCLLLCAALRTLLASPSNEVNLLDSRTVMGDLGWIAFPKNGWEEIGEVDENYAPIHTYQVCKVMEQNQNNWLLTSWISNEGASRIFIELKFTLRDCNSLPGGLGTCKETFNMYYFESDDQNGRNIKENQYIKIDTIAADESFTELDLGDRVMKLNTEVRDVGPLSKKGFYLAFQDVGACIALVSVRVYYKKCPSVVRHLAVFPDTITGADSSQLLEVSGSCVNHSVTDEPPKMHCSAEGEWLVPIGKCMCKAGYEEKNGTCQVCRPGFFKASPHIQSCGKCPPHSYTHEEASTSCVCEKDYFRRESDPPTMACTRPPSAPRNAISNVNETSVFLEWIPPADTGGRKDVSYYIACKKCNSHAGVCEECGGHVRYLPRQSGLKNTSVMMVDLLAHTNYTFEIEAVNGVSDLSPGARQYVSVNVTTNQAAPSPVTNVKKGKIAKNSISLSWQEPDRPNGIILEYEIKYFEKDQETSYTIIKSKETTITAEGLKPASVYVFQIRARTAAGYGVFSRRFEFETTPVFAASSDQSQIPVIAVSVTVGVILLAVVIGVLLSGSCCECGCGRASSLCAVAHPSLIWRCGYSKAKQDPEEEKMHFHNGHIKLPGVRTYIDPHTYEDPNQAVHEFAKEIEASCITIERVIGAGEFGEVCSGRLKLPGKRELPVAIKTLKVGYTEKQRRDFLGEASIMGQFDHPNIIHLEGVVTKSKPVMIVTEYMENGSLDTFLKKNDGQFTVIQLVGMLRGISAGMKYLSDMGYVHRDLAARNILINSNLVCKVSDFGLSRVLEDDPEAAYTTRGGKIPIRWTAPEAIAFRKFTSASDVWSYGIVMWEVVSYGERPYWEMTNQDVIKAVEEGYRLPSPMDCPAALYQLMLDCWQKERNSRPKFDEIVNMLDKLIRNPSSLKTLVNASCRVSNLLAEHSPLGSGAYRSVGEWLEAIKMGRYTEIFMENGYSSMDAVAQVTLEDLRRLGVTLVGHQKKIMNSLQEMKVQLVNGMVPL

| inhibition | Compound |
| --- | --- |
| inactive | COc1ccc(C(=O)Nc2cc(-c3ccccc3)[nH]n2)cc1 |
| inactive | Cc1ccc(-c2cc(NC(=O)c3ccc(F)cc3)[nH]n2)cc1 |
| inactive | Cc1cccc(C(=O)Nc2cc(-c3ccc(F)cc3)n[nH]2)c1 |

biological target: T2, Non-receptor tyrosine-protein kinase TNK1 (Homo sapiens) (UniProt Q13470); experiment: Inhibition of TNK1 (unknown origin) transfected in mouse Ba/F3 cells at 1 uM after 24 hrs; type: cell-based; settings: BaF3
T2 sequence (whole entry): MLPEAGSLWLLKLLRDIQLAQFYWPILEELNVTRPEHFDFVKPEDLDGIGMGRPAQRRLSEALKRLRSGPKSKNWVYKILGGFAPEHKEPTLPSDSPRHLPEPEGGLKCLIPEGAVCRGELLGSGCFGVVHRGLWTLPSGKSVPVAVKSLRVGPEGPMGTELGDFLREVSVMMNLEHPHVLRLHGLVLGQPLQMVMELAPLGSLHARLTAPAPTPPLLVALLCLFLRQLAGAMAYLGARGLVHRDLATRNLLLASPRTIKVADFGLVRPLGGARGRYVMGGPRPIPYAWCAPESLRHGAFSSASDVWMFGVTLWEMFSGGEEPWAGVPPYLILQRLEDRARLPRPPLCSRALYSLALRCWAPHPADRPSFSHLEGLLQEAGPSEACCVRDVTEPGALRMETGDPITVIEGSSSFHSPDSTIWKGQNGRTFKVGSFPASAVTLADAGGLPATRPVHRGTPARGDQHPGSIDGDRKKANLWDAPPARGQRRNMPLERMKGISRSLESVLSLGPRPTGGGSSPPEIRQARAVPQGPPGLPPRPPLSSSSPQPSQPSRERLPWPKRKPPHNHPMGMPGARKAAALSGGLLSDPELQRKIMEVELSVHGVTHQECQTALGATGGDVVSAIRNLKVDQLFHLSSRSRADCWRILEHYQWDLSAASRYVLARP

| inhibition | Compound |
| --- | --- |
| inactive | COc1ccc(C(=O)Nc2cc(-c3ccccc3)[nH]n2)cc1 |
| inactive | Cc1ccc(-c2cc(NC(=O)c3ccc(F)cc3)[nH]n2)cc1 |
| inactive | Cc1cccc(C(=O)Nc2cc(-c3ccc(F)cc3)n[nH]2)c1 |

biological target: Tyrosine-protein kinase Fyn (Homo sapiens) (UniProt P06241); experiment: Inhibition of FYN (unknown origin) transfected in mouse Ba/F3 cells at 1 uM after 24 hrs; type: cell-based; settings: BaF3; procedure, shortened: as §1
Sequence (P06241 2-537 limits assumed): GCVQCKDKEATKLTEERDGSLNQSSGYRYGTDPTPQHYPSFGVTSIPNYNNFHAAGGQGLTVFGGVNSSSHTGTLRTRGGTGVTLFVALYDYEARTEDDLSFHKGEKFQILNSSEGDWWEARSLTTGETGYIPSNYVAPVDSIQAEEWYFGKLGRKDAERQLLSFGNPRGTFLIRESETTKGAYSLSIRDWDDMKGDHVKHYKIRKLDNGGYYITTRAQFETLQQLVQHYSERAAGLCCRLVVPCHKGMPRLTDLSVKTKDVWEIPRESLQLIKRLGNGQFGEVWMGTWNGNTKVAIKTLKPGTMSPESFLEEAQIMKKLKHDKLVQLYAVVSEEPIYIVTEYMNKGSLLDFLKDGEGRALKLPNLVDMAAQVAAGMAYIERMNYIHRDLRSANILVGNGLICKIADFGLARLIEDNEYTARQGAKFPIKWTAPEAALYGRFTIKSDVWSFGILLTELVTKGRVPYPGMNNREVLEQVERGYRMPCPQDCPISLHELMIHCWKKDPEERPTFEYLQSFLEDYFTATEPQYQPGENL

| inhibition | Compound |
| --- | --- |
| inactive | COc1ccc(C(=O)Nc2cc(-c3ccccc3)[nH]n2)cc1 |
| inactive | Cc1ccc(-c2cc(NC(=O)c3ccc(F)cc3)[nH]n2)cc1 |
| inactive | Cc1cccc(C(=O)Nc2cc(-c3ccc(F)cc3)n[nH]2)c1 |

biological target: Epidermal growth factor receptor (Homo sapiens) (UniProt P00533); experiment: Inhibition of EGFR (unknown origin) transfected in mouse Ba/F3 cells at 1 uM after 24 hrs; type: cell-based; settings: BaF3; procedure, shortened: as §1

| inhibition | Compound |
| --- | --- |
| inactive | COc1ccc(C(=O)Nc2cc(-c3ccccc3)[nH]n2)cc1 |
| inactive | Cc1ccc(-c2cc(NC(=O)c3ccc(F)cc3)[nH]n2)cc1 |
| inactive | Cc1cccc(C(=O)Nc2cc(-c3ccc(F)cc3)n[nH]2)c1 |

biological target: Tyrosine-protein kinase receptor UFO (Homo sapiens) (UniProt P30530); experiment: Inhibition of AXL (unknown origin) transfected in mouse Ba/F3 cells at 1 uM after 24 hrs; type: cell-based; settings: BaF3; procedure, shortened: as §1
Sequence (P30530 whole entry): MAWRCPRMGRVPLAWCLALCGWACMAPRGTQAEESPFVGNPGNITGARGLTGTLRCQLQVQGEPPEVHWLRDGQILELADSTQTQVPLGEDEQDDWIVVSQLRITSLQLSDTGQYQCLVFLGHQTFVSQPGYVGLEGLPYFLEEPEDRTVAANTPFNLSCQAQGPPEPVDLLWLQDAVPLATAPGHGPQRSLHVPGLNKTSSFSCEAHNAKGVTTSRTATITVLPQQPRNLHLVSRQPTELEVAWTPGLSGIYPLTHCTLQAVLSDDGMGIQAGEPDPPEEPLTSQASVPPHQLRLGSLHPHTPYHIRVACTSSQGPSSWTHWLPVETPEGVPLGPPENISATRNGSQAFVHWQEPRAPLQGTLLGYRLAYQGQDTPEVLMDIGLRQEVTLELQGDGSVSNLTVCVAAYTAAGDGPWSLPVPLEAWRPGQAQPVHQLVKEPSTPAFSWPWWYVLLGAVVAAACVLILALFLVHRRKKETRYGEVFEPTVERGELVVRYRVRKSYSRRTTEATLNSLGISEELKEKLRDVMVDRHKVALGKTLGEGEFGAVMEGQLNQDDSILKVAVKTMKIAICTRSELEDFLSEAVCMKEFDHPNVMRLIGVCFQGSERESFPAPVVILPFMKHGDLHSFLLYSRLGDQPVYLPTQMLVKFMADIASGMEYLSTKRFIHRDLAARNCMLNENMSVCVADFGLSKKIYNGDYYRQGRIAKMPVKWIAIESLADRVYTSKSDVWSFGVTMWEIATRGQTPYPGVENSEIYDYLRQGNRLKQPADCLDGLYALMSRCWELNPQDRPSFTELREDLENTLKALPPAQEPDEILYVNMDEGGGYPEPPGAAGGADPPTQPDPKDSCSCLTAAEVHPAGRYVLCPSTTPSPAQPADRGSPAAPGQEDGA

| inhibition | Compound |
| --- | --- |
| inactive | COc1ccc(C(=O)Nc2cc(-c3ccccc3)[nH]n2)cc1 |
| inactive | Cc1ccc(-c2cc(NC(=O)c3ccc(F)cc3)[nH]n2)cc1 |
| inactive | Cc1cccc(C(=O)Nc2cc(-c3ccc(F)cc3)n[nH]2)c1 |

test system: BaF3; experiment: Cytotoxicity against mouse BA/F3 cells transfected with FLT3-ITD at 1 uM after 24 hrs by plate reader analysis; type: functional, cell-based; settings: not given

| Compound | Activity |
| --- | --- |
| COc1ccc(C(=O)Nc2cc(-c3ccccc3)[nH]n2)cc1 | Active |
| Cc1ccc(-c2cc(NC(=O)c3ccc(F)cc3)[nH]n2)cc1 | Active |
| Fc1ccc(-c2n[nH]cc2-c2ccncc2)cc1Cl | Active |
| Cc1ccc(-n2cnc3cc(Nc4nnc(C)c5ccccc45)ccc32)cc1 | Active |
| Cc1cccc(C(=O)Nc2cc(-c3ccc(F)cc3)n[nH]2)c1 | Active |

test system: EOL1; experiment: Cytotoxicity against human EOL-1 cells after 72 hrs by plate reader analysis; type: functional, cell-based; settings: EOL1, 72 h

| Compound | pEC50 |
| --- | --- |
| COc1ccc(C(=O)Nc2cc(-c3ccccc3)[nH]n2)cc1 | 7.18 |
| Cc1ccc(-c2cc(NC(=O)c3ccc(F)cc3)[nH]n2)cc1 | 6.30 |
| Fc1ccc(-c2n[nH]cc2-c2ccncc2)cc1Cl | 6.42 |
| Cc1ccc(-n2cnc3cc(Nc4nnc(C)c5ccccc45)ccc32)cc1 | 6.05 |
| Cc1cccc(C(=O)Nc2cc(-c3ccc(F)cc3)n[nH]2)c1 | 6.69 |

biological target: Proto-oncogene tyrosine-protein kinase Src (Homo sapiens) (UniProt P12931); experiment: Inhibition of SRC (unknown origin) transfected in mouse Ba/F3 cells at 1 uM after 24 hrs; type: cell-based; settings: BaF3
Sequence (P12931 2-536 limits assumed): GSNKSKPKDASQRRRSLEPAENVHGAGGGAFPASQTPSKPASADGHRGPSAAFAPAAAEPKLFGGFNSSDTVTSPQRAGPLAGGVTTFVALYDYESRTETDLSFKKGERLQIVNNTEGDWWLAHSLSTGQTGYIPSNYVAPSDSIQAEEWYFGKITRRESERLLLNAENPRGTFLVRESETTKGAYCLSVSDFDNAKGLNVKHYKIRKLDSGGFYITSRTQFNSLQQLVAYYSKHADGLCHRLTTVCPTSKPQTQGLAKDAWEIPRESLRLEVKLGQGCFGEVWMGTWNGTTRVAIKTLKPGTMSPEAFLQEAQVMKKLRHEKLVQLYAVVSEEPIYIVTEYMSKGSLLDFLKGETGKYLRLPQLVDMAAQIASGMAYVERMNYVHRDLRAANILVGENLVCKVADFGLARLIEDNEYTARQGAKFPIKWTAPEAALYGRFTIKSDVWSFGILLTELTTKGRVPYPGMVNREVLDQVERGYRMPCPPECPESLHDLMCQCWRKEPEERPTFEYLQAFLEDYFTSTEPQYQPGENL

| inhibition | Compound |
| --- | --- |
| inactive | COc1ccc(C(=O)Nc2cc(-c3ccccc3)[nH]n2)cc1 |
| inactive | Cc1ccc(-c2cc(NC(=O)c3ccc(F)cc3)[nH]n2)cc1 |
| inactive | Cc1cccc(C(=O)Nc2cc(-c3ccc(F)cc3)n[nH]2)c1 |

test system: not listed separately; experiment: Cytotoxicity against mouse BA/F3 cells transfected with FLT3-ITD after 24 hrs by plate reader analysis in presence of IL3; settings: BaF3, 24 h

| Compound | pEC50 |
| --- | --- |
| COc1ccc(C(=O)Nc2cc(-c3ccccc3)[nH]n2)cc1 | 4.74 |
| Cc1ccc(-c2cc(NC(=O)c3ccc(F)cc3)[nH]n2)cc1 | 4.64 |
| Fc1ccc(-c2n[nH]cc2-c2ccncc2)cc1Cl | 4.80 |
| Cc1ccc(-n2cnc3cc(Nc4nnc(C)c5ccccc45)ccc32)cc1 | 4.72 |
| Cc1cccc(C(=O)Nc2cc(-c3ccc(F)cc3)n[nH]2)c1 | 4.68 |
